ChEMBL document CHEMBL4396973, “Design and development of a series of borocycles as selective, covalent kallikrein 5 inhibitors” (Bioorg Med Chem Lett, 2019)

How the values were obtained:
Kallikrein-5 [1] = target: T1, Kallikrein-5 (Homo sapiens, UniProt Q9Y337); test: Inhibition of human recombinant 6His-Q-FLAG-tagged KLK5 expressed in baculovirus infected Sf9 insect cells using (Tos-Gly-Pro-Arg)2[R110].2TFA as substrate measured at 30 secs interval for 5 mins by FLINT assay
T1 sequence (Q9Y337 whole entry): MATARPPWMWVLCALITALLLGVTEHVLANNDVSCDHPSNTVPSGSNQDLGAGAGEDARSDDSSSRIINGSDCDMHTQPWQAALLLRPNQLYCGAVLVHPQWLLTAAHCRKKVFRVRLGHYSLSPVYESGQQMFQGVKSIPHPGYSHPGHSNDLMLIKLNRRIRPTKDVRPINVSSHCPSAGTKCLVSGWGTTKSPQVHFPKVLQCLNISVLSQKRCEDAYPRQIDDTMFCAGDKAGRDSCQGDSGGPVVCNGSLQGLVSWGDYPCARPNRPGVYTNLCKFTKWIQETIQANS
Method in brief: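 Standard KLK5 assay format. Its theoretical tight-binding limit corresponds to pIC50 8.4.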

Kallikrein-1 = Kallikrein-1 (Homo sapiens, UniProt P06870); test: Inhibition of human recombinant N-terminal His-tagged and enterokinase cleavage site-fused KLK1 (19 to 262 residues) expressed in baculovirus infected Sf9 insect cells using R110 labelled GSK3162232A as substrate measured at 30 secs interval for 5 mins by FLINT assay
Coagulation factor X = Coagulation factor X (Homo sapiens, UniProt P00742); test: Inhibition of recombinant human C-terminal 10-His-tagged factor Xa (L24 to K488 residues) expressed in baculovirus infected Sf21 insect cells using Mca-RPKPVE-Nval-WRK(Dnp)-NH2 as substrate incubated for 40 mins by FLINT assay
Plasma kallikrein = Plasma kallikrein (Homo sapiens, UniProt P03952); test: Inhibition of human C-terminal 6-His-tagged KLKB1 (G20-A638 residues) expressed in mouse NS0 cells using PFR-AMC as substrate incubated for 40 mins by FLINT assay
Kallikrein-7 = Kallikrein-7 (Homo sapiens, UniProt P49862); test: Inhibition of recombinant human C-terminal 10-His-tagged KLK7 (Glu23 to His252 residues) expressed in mouse NS0 cells using 5-FAM-E-A-L-Y-L-V-S-G-C(5-TAMRA) as substrate incubated for 40 mins by FLINT assay
Kallikrein-8 = target: T2, Kallikrein-8 (Homo sapiens, UniProt O60259); test: Inhibition of recombinant human C-terminal 10-His-tagged KLK8 (Gln29 to Gly260 residues) expressed in mouse NS0 cells using BOC-VPR-AMC as substrate incubated for 40 mins by FLINT assay
T2 sequence (O60259 whole entry): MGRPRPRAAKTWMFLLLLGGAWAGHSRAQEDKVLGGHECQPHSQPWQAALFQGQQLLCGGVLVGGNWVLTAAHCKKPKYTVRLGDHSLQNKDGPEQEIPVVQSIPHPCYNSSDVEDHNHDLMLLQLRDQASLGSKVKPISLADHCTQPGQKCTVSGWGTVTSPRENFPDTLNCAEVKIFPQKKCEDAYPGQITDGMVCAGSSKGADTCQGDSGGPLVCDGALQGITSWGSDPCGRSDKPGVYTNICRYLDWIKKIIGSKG

Kallikrein-14 = target: T3, Kallikrein-14 (Homo sapiens, UniProt Q9P0G3); test: Inhibition of recombinant human C-terminal 10-His-tagged KLK14 (Q19 to M248 residues) expressed in mouse NS0 cells using BOC-VPR-AMC as substrate incubated for 40 mins by FLINT assay
T3 sequence (Q9P0G3 whole entry): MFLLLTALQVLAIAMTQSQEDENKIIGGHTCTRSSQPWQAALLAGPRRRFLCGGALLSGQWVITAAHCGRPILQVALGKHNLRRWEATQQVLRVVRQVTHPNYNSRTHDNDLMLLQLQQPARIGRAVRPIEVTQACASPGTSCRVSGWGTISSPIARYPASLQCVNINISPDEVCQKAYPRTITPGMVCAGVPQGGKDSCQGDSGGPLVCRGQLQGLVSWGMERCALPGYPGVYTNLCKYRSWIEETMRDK

[2] = target: T4, Suppressor of tumorigenicity 14 protein (Homo sapiens, UniProt Q9Y5Y6); test: Inhibition of recombinant human N-terminal Met and 6-His-tagged matriptase (G596 to V855 residues) expressed in Escherichia coli using Boc-QAR-AMC as substrate incubated for 40 mins by FLINT assay
T4 sequence (Q9Y5Y6 whole entry): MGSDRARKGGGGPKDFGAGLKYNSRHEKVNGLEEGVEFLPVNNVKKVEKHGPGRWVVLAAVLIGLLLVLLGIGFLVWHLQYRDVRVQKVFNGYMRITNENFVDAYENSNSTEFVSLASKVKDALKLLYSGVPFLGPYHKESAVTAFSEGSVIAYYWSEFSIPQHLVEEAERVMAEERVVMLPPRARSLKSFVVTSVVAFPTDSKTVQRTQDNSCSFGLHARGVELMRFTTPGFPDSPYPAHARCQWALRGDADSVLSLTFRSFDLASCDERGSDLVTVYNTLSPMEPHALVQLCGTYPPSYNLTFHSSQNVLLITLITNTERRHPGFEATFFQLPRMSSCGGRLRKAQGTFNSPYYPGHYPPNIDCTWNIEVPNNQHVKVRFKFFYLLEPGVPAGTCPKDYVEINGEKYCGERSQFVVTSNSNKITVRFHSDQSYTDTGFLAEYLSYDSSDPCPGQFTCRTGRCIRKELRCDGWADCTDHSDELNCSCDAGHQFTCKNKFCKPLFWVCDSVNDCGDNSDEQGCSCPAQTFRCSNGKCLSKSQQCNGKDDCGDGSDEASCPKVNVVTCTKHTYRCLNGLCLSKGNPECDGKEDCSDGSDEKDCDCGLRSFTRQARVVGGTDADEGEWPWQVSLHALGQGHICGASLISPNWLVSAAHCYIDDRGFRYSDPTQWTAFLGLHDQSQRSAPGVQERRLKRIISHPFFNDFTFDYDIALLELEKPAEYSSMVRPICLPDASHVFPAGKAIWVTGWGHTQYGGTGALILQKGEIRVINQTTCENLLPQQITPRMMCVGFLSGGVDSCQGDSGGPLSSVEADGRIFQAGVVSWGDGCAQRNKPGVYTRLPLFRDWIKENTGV

Prothrombin = Prothrombin (Homo sapiens, UniProt P00734); test: Inhibition of human recombinant C-terminal 10-His-tagged thrombin (M1 to E622 residues) expressed in mouse NS0 cells using BOC-VPR-AMC as substrate incubated for 40 mins by FLINT assay
Neutrophil elastase = target: T5, Neutrophil elastase (Homo sapiens, UniProt P08246); test: Inhibition of human neutrophil elastase using MeOSuc-AAPV-AMC as substrate incubated for 40 mins by FLINT assay
T5 sequence (P08246 whole entry): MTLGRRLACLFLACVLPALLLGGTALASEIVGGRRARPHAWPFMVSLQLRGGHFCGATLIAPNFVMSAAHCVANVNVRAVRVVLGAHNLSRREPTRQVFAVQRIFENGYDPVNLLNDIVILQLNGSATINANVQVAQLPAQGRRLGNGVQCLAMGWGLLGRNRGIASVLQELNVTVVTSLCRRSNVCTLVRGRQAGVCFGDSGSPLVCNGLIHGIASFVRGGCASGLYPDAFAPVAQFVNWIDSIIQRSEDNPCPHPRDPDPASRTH

[3] = target: Urokinase-type plasminogen activator (Homo sapiens, UniProt P00749); test: Inhibition of recombinant human C-terminal 10-His-tagged urokinase (M1 to L431 residues) expressed in mouse NS0 cells using Z-GGR-AMC as substrate incubated for 40 mins by FLINT assay
[4] = target: Kallikrein-5 (Homo sapiens) (UniProt Q9Y337); test: Covalent reversible inhibition of human recombinant 6His-Q-FLAG-tagged KLK5 expressed in baculovirus infected Sf9 insect cells assessed as dissociation rate constant
Method in brief: (§1)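 Jump-dilution experiment used to follow dissociation from KLK5. The apparent off-rate constant (K-off, per min) and dissociation half-life (T1/2) were derived from it.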

Kallikrein-5 [5] = target: T1, Kallikrein-5; test: Inhibition of human recombinant 6His-Q-FLAG-tagged KLK5 expressed in baculovirus infected Sf9 insect cells using (Tos-Gly-Pro-Arg)2[R110].2TFA as substrate measured at 30 secs interval for 5 mins using 1 x 10'10M enzyme by FLINT assay
[6] = target: Kallikrein-5 (Homo sapiens) (UniProt Q9Y337); test: Covalent reversible inhibition of human recombinant 6His-Q-FLAG-tagged KLK5 expressed in baculovirus infected Sf9 insect cells assessed as dissociation half life; method in brief: as §1
Homo sapiens [7] = species: Homo sapiens; test: Selectivity ratio of IC50 for human recombinant N-terminal His-tagged and enterokinase cleavage site-fused KLK1 (19 to 262 residues) expressed in baculovirus infected Sf9 insect cells to IC50 for human recombinant 6His-Q-FLAG-tagged KLK5 expressed in baculovirus infected Sf9 insect cells
[8] = Dissociation constant, borocycle pKa of the compound; type: physicochemical
Homo sapiens [9] = species: Homo sapiens; test: Selectivity ratio of IC50 for human C-terminal 6-His-tagged KLKB1 (G20 to A638 residues) expressed in mouse NS0 cells to IC50 for human recombinant 6His-Q-FLAG-tagged KLK5 expressed in baculovirus infected Sf9 insect cells

In the case of `N=C(N)c1ccc([C@@H]2Cc3ccc(C(F)(F)F)cc3B(O)O2)cc1OCc1cccnc1`, the IC50 (Kallikrein-5 [1]) is reported as 5.01 nM, the IC50 (Kallikrein-1) is reported as 2000 nM and the IC50 (Coagulation factor X) is reported as 3980 nM. The IC50 (Plasma kallikrein) was 398 nM, the IC50 (Kallikrein-7) was > 100000 nM and the IC50 (Kallikrein-8) was 31.6 nM. It also gave an IC50 (Kallikrein-14) of 398 nM, an IC50 [2] of 2000 nM and an IC50 (Prothrombin) of 20000 nM. For the same compound, the IC50 (Neutrophil elastase) was > 100000 nM, the IC50 [3] was > 100000 nM and the Kdiss [4] was 0.00214 s⁻¹. For the same compound, the IC50 (Kallikrein-5 [5]) was < 0.794 nM and the T1/2 [6] was 5 min.
`N=C(N)c1ccc(CC2OB(O)c3ccccc32)cc1` (racemic) showed an IC50 (Kallikrein-5 [1]) of 158 nM, an IC50 (Kallikrein-1) of 5010 nM and a Ratio IC50 (Homo sapiens [7]) of 30 to 100.
Compound `N=C(N)c1ccc(C2Cc3ccccc3B(O)O2)cc1OCc1cccnc1` (racemic) has an IC50 (Kallikrein-1) of 31600 nM, a pKa [8] of 4.83 and an IC50 (Coagulation factor X) of 7940 nM. For the same compound, the IC50 (Plasma kallikrein) was 100 nM, the IC50 (Kallikrein-7) was > 100000 nM and the IC50 (Kallikrein-8) was 398 nM. It also gave an IC50 (Kallikrein-14) of 794 nM, an IC50 [2] of 6310 nM and an IC50 (Prothrombin) of 2510 nM. The IC50 (Neutrophil elastase) was 5010 nM, the IC50 [3] was 50100 nM and the Ratio IC50 (Homo sapiens [7]) was > 100. It also gave an IC50 (Kallikrein-5 [5]) of 3.98 nM and a Ratio IC50 (Homo sapiens [9]) of 10.
With `N=C(N)c1ccc(CC2OB(O)c3ccccc32)cc1OCc1cccnc1` (racemic) the IC50 (Kallikrein-5 [1]) was 20 nM, the IC50 (Kallikrein-1) was 316000 nM and the pKa [8] was 4.8. The IC50 (Coagulation factor X) was > 100000 nM, the IC50 (Plasma kallikrein) was 79.4 nM and the IC50 (Kallikrein-7) was > 100000 nM. For the same compound, the IC50 (Kallikrein-8) was 200 nM, the IC50 (Kallikrein-14) was 2000 nM and the IC50 [2] was 7940 nM. It also gave an IC50 (Prothrombin) of 10000 nM, an IC50 (Neutrophil elastase) of 12600 nM and an IC50 [3] of 79400 nM. The Ratio IC50 (Homo sapiens [7]) was > 100, the IC50 (Kallikrein-5 [5]) was 6.31 nM and the Ratio IC50 (Homo sapiens [9]) was 10.
